According to article PMC9704493 (RSC Advances, 2022):
Read-outs that look alike come from different tables or passages of the source.

What was measured:
Assay type in all cases: cell-based, human
[1] = system: MCF-7 breast cancer cells; assay: MTT cell viability assay, MCF-7; conditions: for Selectivity indices (SI), MCF-7: MCF-7 versus MRC-5 fibroblasts
In short: (§1)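 Cells were seeded at 3 × 10^3 per well and grown for 24 h at 37 °C/5% CO2. A T0 plate was read at dosing and the others after 72 h. MTT (5 mg mL−1 in PBS) was added for 2.5 h, formazan dissolved in DMSO, and absorbance read at 550 nm. GI50 was interpolated, in triplicate. SI compares MRC-5 with cancer-line activity.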

[2] = system: HCT-116 colorectal carcinoma cells; assay: MTT cell viability assay, HCT-116; conditions: for Selectivity indices (SI), HCT-116: HCT-116 versus MRC-5 fibroblasts
In short: as §1

[3] = system: MRC-5 fibroblasts; assay: MTT cell viability assay, MRC-5 normal fibroblasts; conditions: for GI50: read-out: GI50 values (M) mean ± SD, MRC-5
In short: as §1

[4] = read-out: GI50 values (M) mean ± SD, MCF-7, MTT, 72 h exposure
[5] = read-out: GI50 values (M) mean ± SD, HCT-116, MTT, 72 h exposure
[6] = Homo sapiens, MCF7, 72 h, read-out: GI50 values (M) mean ± SD, MCF-7
[7] = Homo sapiens, HCT-116, 72 h, read-out: GI50 values (M) mean ± SD, HCT-116
[8] = Homo sapiens, MCF7, 72 h, read-out: GI50 values (µM) mean ±SD, MCF-7

Compound	Selectivity indices (SI), MCF-7 [1]	GI50 [1, 4] [M]	Selectivity indices (SI), HCT-116 [2]	GI50 [2, 5] [M]	GI50 ([3]; MTT, 72 h exposure) [M]	GI50 [1, 6] [M]	GI50 [2, 7] [M]	GI50 ([3]; Homo sapiens, MRC5, 72 h) [M]	GI50 [1, 8] [M]	GI50 ([2]; Homo sapiens, HCT-116, 72 h, read-out: GI50 values (µM) mean ±SD, HCT-116) [M]	fold reduction in potency against HCT-116 cells ([2]; relative to its potency against MCF-7 cells) [fold]	GI50 values (µM) mean ±SD, MRC-5 ([3]; MTT, 72 h exposure)	fold increase in activity against HCT-116 cells ([2]; relative to compound 3j) [fold]
2-(2-(1-(4-Fluorophenyl)ethylidene)hydrazinyl)-4-(4-cyanophenyl) thiazole [Compound 3e]	1.6	2.85e-05 ± 8e-07	6.5	6.9e-06 ± 2e-07	4.47e-05 ± 2e-07								
N#Cc1ccc(-c2csc(NN=Cc3cc(Br)cs3)n2)cc1 [3c′, 2-(2-((4-Bromothiophen-2-yl)methylene)hydrazinyl)-4-(4-cyanophenyl) thiazole]	1.8		1.2			4.3e-06 ± 3e-07	6.2e-06 ± 5e-07	7.6e-06 ± 1e-07					
Cc1nc(C=NNc2nc(-c3ccc(C#N)cc3)cs2)sc1C [3d′, 2-(2-((4,5-Dimethylthiazol-2-yl)methylene) hydrazinyl)-4-(4-cyanophenyl) thiazole]	2.5		5.1			9e-06 ± 1.2e-06	4.4e-06 ± 2e-07	2.25e-05 ± 2e-06					
N#Cc1ccc(-c2csc(NN=Cc3cccc(F)c3)n2)cc1 [Compound 3b, 2-(2-(3-Fluorobenzylidene)hydrazinyl)-4-(4-cyanophenyl) thiazole]									3.66e-05	2.2e-06			
N#Cc1ccc(-c2csc(NN=Cc3cccc(I)c3)n2)cc1 [Compound 3d, 2-(2-(3-Iodobenzylidene)hydrazinyl)-4-(4-cyanophenyl) thiazole]									2.3e-06		5		
N#Cc1ccc(-c2csc(NN=Cc3cc(Cl)ccc3O)n2)cc1 [Compound 3g, 2-(2-(5-Chloro-2-hydroxybenzylidene) hydrazinyl)-4-(4-cyanophenyl) thiazole]	4.1		1.7			4.1e-06 ± 4e-07	9.7e-06 ± 4e-07	1.68e-05 ± 7e-07					
Cc1ccc(C)c(C=NNc2nc(-c3ccc(C#N)cc3)cs2)c1 [Compound 3i, 2-(2-(2,5-Dimethylbenzylidene)hydrazinyl)-4-(4-cyanophenyl) thiazole]	0.9		0.8			7.1e-06 ± 3e-07	8e-06 ± 3e-07	6.2e-06 ± 4e-07					
COc1ccc(OC)c(C=NNc2nc(-c3ccc(C#N)cc3)cs2)c1 [Compound 3j, 2-(2-(2,5-Dimethoxybenzylidene)hydrazinyl)-4-(4-cyanophenyl) thiazole]	6.1		3.3			3.7e-06 ± 4e-07	6.9e-06 ± 2.5e-06	2.25e-05 ± 1e-07					
COc1ccc(C=NNc2nc(-c3ccc(C#N)cc3)cs2)c(C)c1 [Compound 3k, 2-(2-(4-Methoxy-2-methylbenzylidene) hydrazinyl)-4-(4-cyanophenyl) thiazole]	0.4		0.4			3.68e-05 ± 2.7e-06	3.7e-05 ± 9e-07	1.61e-05 ± 2e-07					
COc1ccc(C=NNc2nc(-c3ccc(C#N)cc3)cs2)c(OC)c1 [Compound 3l, 2-(2-(2,4-Dimethoxybenzylidene)hydrazinyl)-4-(4-cyanophenyl) thiazole]	3.3		3.6			9.2e-06 ± 4e-07	8.4e-06 ± 9e-07	3.01e-05 ± 6e-07				no significant activity	
N#Cc1ccc(-c2csc(NN=Cc3ccc(C(F)(F)F)cc3C(F)(F)F)n2)cc1 [Compound 3m, 2-(2-(2,4-Bis-(trifluoromethyl)benzylidene) hydrazinyl)-4-(4-cyanophenyl) thiazole]	8.3		3.5			2e-06 ± 8e-07	4.7e-06 ± 1.3e-06	1.65e-05 ± 6e-07					
COc1cc(C=NNc2nc(-c3ccc(C#N)cc3)cs2)cc(OC)c1 [Compound 3o, 2-(2-(3,5-Dimethoxybenzylidene)hydrazinyl)-4-(4-cyanophenyl) thiazole]	0.4		0.5			4.78e-05 ± 1.1e-06	3.56e-05 ± 1.1e-06	1.65e-05 ± 5e-07					
N#Cc1ccc(-c2csc(NN=Cc3cc(F)cc(Br)c3)n2)cc1 [Compound 3p, 2-(2-(3-Bromo-5-fluorobenzylidene)hydrazinyl)-4-(4-cyanophenyl) thiazole]	2.4		2.2			7.3e-06 ± 2e-07	8.1e-06 ± 2e-07	1.77e-05 ± 7e-07					
N#Cc1ccc(-c2csc(NN=Cc3cc(Br)cc([N+](=O)[O-])c3)n2)cc1 [Compound 3r, 2-(2-(3-Bromo-5-nitrobenzylidene)hydrazinyl)-4-(4-cyanophenyl) thiazole]	3		4.1			4.1e-06 ± 4e-07	3e-06 ± 1e-06	1.22e-05 ± 6e-07					
CCOc1cc(C=NNc2nc(-c3ccc(C#N)cc3)cs2)ccc1O [Compound 3s, 2-(2-(3-Ethoxy-4-hydroxybenzylidene) hydrazinyl)-4-(4-cyanophenyl) thiazole]	2.5		2.2			7.3e-06 ± 8e-07	8.4e-06 ± 6e-07	1.81e-05 ± 4e-07					
N#Cc1ccc(-c2csc(NN=Cc3ccc(Cl)c(Cl)c3)n2)cc1 [Compound 3u, 2-(2-(3,4-Dichlorobenzylidene)hydrazinyl)-4-(4-cyanophenyl) thiazole]	2.4		1.1			1.28e-05 ± 7e-07	2.72e-05 ± 5e-07	3.04e-05 ± 2e-07					
Cc1cc(C)c(C=NNc2nc(-c3ccc(C#N)cc3)cs2)c(C)c1 [Compound 3v, 2-(2-(2,4,6-Trimethylbenzylidene)hydrazinyl)-4-(4-cyanophenyl) thiazole]	2.7		2.8			4.2e-06 ± 6e-07	4e-06 ± 1e-06	1.12e-05 ± 3e-07					
N#Cc1ccc(-c2csc(NN=Cc3c(F)cc(F)cc3F)n2)cc1 [Compound 3w, 2-(2-(2,4,6-Trifluorobenzylidene)hydrazinyl)-4-(4-cyanophenyl) thiazole]	0.2		0.7			7e-06 ± 2e-07	1.5e-06 ± 8e-07	1.1e-06 ± 5e-07					
N#Cc1ccc(-c2csc(NN=Cc3c(O)cc(O)cc3O)n2)cc1 [Compound 3x, 2-(2-(2,4,6-Trihydroxybenzylidene)hydrazinyl)-4-(4-cyanophenyl) thiazole]	6.9		3.4			2.3e-06 ± 3e-07	4.7e-06 ± 3e-07	1.58e-05 ± 5e-07					
COc1cc(C=NNc2nc(-c3ccc(C#N)cc3)cs2)cc(OC)c1OC [Compound 3y, 2-(2-(3,4,5-Trimethoxybenzylidene)hydrazinyl)-4-(4-cyanophenyl) thiazole]	8.7		14.6			2.7e-06 ± 1e-07	1.6e-06 ± 4e-07	2.34e-05 ± 3e-07					
COc1cc(OC)c(OC)cc1C=NNc1nc(-c2ccc(C#N)cc2)cs1 [Compound 3z, 2-(2-(2,4,5-Trimethoxybenzylidene)hydrazinyl)-4-(4-cyanophenyl) thiazole]	8.7		11.5			2.5e-06 ± 2e-07	1.9e-06 ± 5e-07	2.18e-05 ± 2e-07					3.5
N#Cc1ccc(-c2csc(N/N=C/c3ccccc3F)n2)cc1 [a]						3.4e-06 ± 1e-06	3.1e-06 ± 1.5e-06	1.66e-05 ± 1e-07					
N#Cc1ccc(-c2csc(N/N=C/c3cccc(F)c3)n2)cc1 [b]						3.66e-05 ± 1.4e-06	2.2e-06 ± 5e-07	1.68e-05 ± 5e-07					
N.N.[Cl][Pt][Cl] [cisplatin, reference compound]	1.3	7.5e-06 ± 7e-07	0.9	9.8e-06 ± 2e-07	9.7e-06 ± 4e-07								
N#Cc1ccc(-c2csc(N/N=C/c3cccc(I)c3)n2)cc1 [d]						2.3e-06 ± 2e-07	1.13e-05 ± 7e-07	3.49e-05 ± 3e-07					
